Like-named read-outs stand apart in the source and are kept apart here.
Key:
[1] = system: human colon adenocarcinoma Caco-2; experiment: Cell viability assay; type: cell-based; settings: Caco-2, 72 h, read-out: IC50 Caco-2, dark
[2] = system: human alveolar adenocarcinoma A549; experiment: Cell viability assay; type: cell-based; settings: A549, 72 h, read-out: IC50 A549, dark
murine melanoma B16-F10 = experiment: Cell viability assay; type: cell-based; settings: read-out: IC50 B16-F10, dark
A549 cells = experiment: Quantification of cellular uptake by LC-MS/MS; type: cell-based, human
Outline: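 A549 cells (1.2 × 10⁵/well) adhered overnight, then received 3 μM test compound. Medium was removed immediately or after 1, 3, 6, 12 or 24 h in the dark at 37 °C/5% CO₂. Cells were washed with PBS/1.5% DMSO, scraped into acetonitrile, sonicated and centrifuged. Extracts were quantified by LC-MS/MS against external standards (0.02–0.25 μM in A549 extract). Per-cell concentration assumed 1.7 pL cell volume; n = 4, mean ± SEM.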

[3] = system: human colorectal adenocarcinoma HT-29; experiment: Cell viability assay; type: cell-based; settings: read-out: IC50 HT-29, dark
[4] = system: triple negative human breast adenocarcinoma MDA-MB-231; experiment: Cell viability assay; type: cell-based; settings: MDA-MB-231, 72 h, read-out: IC50 MDA-MB-231, dark

Row | Compound | IC50 [1] [µM] | IC50 [2] [µM] | IC50 (murine melanoma B16-F10; Mus musculus, B16-F10, 72 h) [µM] | maximum cellular concentration per cell (A549 cells; 3 μM, A549, assuming average cell volume of 1.7 pL and homogeneous distribution) [μM per cell] | time at which cellular uptake was optimal / plateaued (A549 cells; A549, 3 μM) [h] | IC50 ([3]; Homo sapiens, HT-29, 72 h) [µM] | IC50 [4] [µM] | IC50 (murine melanoma B16-F10; dark, 72 h, WST-1, mean ± SEM) [µM] | IC50 ([3]; dark, 72 h, WST-1, mean ± SEM) [µM]
1 | Cc1cc(-c2ccccc2)c2ccc3c(-c4ccccc4)cc(C)nc3c2n1 [BC, bathocuproine] | > 100 | > 100 | > 100 | 2000 | 3 | > 100 | > 100 | – | –
2 | N.N.[Cl][Pt][Cl] [Cisplatin, cisplatin] | – | – | – | – | – | – | – | 7.7 ± 0.2 | > 100
3 | c1ccc(-c2ccccn2)nc1 [bipy, 2,2′-bipyridine] | > 100 | > 100 | > 100 | – | – | > 100 | 37.5 ± 0.14 | – | –

Reference: PMC9064604 (RSC Advances, 2019)
